Laboratory results taken from ChEMBL document CHEMBL2384939, “Synthesis of pyrazolo[1,5-a]pyrimidine linked aminobenzothiazole conjugates as potential anticancer agents” (Bioorg Med Chem Lett, 2013).
The source made the active and inactive calls. The calls are words filed in the database; no cut-off is given here.

Key:
ACHN = assay: Cytotoxicity against human ACHN cells after 48 hrs by MTT assay; format: functional, cell-based
Procedure, shortened: (§1)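 MTT assay: […] were plated in DMEM with 10% FBS and incubated for 24 h at 37 °C under CO2. Compounds diluted in culture medium were added alongside a vehicle control for 48 h. MTT (10 µl of a 5 mg/ml stock) was added for a further 4 h. The supernatant was then removed, the formazan dissolved in DMSO, and absorbance read at 540 nm. IC50 was derived.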

MCF7 = assay: Cytotoxicity against human MCF7 cells after 48 hrs by MTT assay; format: functional, cell-based; details: MCF7, 48 h; procedure, shortened: as §1
DU-145 = assay: Cytotoxicity against human DU145 cells after 48 hrs by MTT assay; format: functional, cell-based; details: DU-145, 48 h; procedure, shortened: as §1
A549 [1] = assay: Cytotoxicity against human A549 cells after 48 hrs by MTT assay; format: functional, cell-based; details: A549, 48 h; procedure, shortened: as §1
HeLa = assay: Cytotoxicity against human HeLa cells after 48 hrs by MTT assay; format: functional, cell-based; procedure, shortened: as §1
A549 [2] = assay: Cell cycle arrest at human A549 cells assessed as accumulation at G0/G1 phase at 2 uM after 48 hrs by propidium iodide-staining-based FACS flow cytometric analysis (reference value: 81.33%); format: functional
A549 [3] = assay: Induction of apoptosis in human A549 cells assessed as activation of caspase-3 at 2 uM after 48 hrs by ELISA relative to control; format: functional
Procedure, shortened: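 A549 lung cancer cells exposed to 1 and 2 µM compound for 48 h, with roscovitine as positive control. Pellets lysed for 15 min, and supernatant caspase-3 activity read by a commercial colorimetric kit relative to untreated control. Values are mean ± SD of two experiments run in triplicate.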

A549 [4] = assay: Cell cycle arrest at human A549 cells assessed as accumulation at S phase at 2 uM after 48 hrs by propidium iodide-staining-based FACS flow cytometric analysis (reference value: 4.48%); format: functional
A549 [5] = assay: Cell cycle arrest at human A549 cells assessed as accumulation at G2/M phase at 2 uM after 48 hrs by propidium iodide-staining-based FACS flow cytometric analysis (reference value: 13.17%); format: functional
A549 [6] = assay: Cell cycle arrest at human A549 cells assessed as accumulation at sub G1 phase at 2 uM after 48 hrs by propidium iodide-staining-based FACS flow cytometric analysis (reference value: 1.02%); format: functional
A549 [7] = assay: Induction of apoptosis in human A549 cells assessed as DNA fragmentation at 2 uM after 48 hrs by agarose gel electrophoresis; format: functional, cell-based
Procedure, shortened: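 A549 cells (1×10^6) seeded in six-well plates for 24 h, then exposed to 2 µM compound or roscovitine for 48 h and pelleted. Lysate treated with SDS and RNase-A (2 h, 56 °C), then proteinase K (2 h, 37 °C). DNA precipitated with ammonium acetate/cold ethanol, dissolved in TE, and laddering resolved on 2% agarose gel against a 50 bp marker.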

COc1ccc(-c2cc(C(=O)Nc3nc4ccccc4s3)nc3cc(-c4ccccc4)nn23)cc1OC
IC50 (ACHN): 7.94 µM | IC50 (MCF7): 14.7 µM | IC50 (DU-145): 19.1 µM | IC50 (A549 [1]): 5.49 µM | IC50 (HeLa): 8.91 µM

COc1cc(-c2cc(C(=O)Nc3nc4cc(C)c(C)cc4s3)nc3cc(-c4ccccc4)nn23)cc(OC)c1OC
IC50 (ACHN): 3.8 µM | IC50 (MCF7): 2.29 µM | IC50 (DU-145): 3.71 µM | IC50 (A549 [1]): 2.34 µM | IC50 (HeLa): 8.91 µM

COc1ccc2nc(NC(=O)c3cc(-c4ccc(F)cc4)n4nc(-c5ccccc5)cc4n3)sc2c1
IC50 (ACHN): 26.3 µM | IC50 (MCF7): 24.5 µM | IC50 (DU-145): 15.4 µM | IC50 (A549 [1]): 24 µM | IC50 (HeLa): 17.3 µM

CC[C@H](CO)Nc1nc(NCc2ccccc2)c2ncn(C(C)C)c2n1 [SELICICLIB]
Activity (A549 [2]): 46.75% | fold change (FC) (A549 [3]): 4 | IC50 (ACHN): 2.88 µM | IC50 (MCF7): 3.98 µM | Activity (A549 [4]): 5.26% | Activity (A549 [5]): 40.69% | IC50 (DU-145): 1.9 µM | Activity (A549 [6]): 7.3% | IC50 (A549 [1]): 2.18 µM | Activity (A549 [7]): Active | IC50 (HeLa): 1.81 µM

COc1ccc(-c2cc(C(=O)Nc3nc4ccc(F)cc4s3)nc3cc(-c4ccccc4)nn23)cc1
IC50 (ACHN): 39.3 µM | IC50 (MCF7): 35.5 µM | IC50 (DU-145): 31.4 µM | IC50 (A549 [1]): 11.7 µM | IC50 (HeLa): 41.7 µM

COc1ccc(-c2cc(C(=O)Nc3nc4ccc(F)cc4s3)nc3cc(-c4ccccc4)nn23)cc1OC
IC50 (ACHN): 8.12 µM | IC50 (MCF7): 22.4 µM | IC50 (DU-145): 18.6 µM | IC50 (A549 [1]): 6.91 µM | IC50 (HeLa): 8.31 µM

O=C(Nc1nc2ccc(Cl)cc2s1)c1cc(-c2ccc(F)cc2)n2nc(-c3ccccc3)cc2n1
IC50 (ACHN): 13.8 µM | IC50 (MCF7): 19.8 µM | IC50 (DU-145): 17.6 µM | IC50 (A549 [1]): 6.6 µM | IC50 (HeLa): 9.77 µM

COc1cc(-c2cc(C(=O)Nc3nc4ccc(Cl)cc4s3)nc3cc(-c4ccccc4)nn23)cc(OC)c1OC
IC50 (ACHN): 41.7 µM | IC50 (MCF7): 30.2 µM | IC50 (DU-145): 38.9 µM | IC50 (A549 [1]): 18.2 µM | IC50 (HeLa): 22.4 µM

COc1ccc(-c2cc(C(=O)Nc3nc4cc(C)c(C)cc4s3)nc3cc(-c4ccccc4)nn23)cc1OC
IC50 (ACHN): 8.7 µM | IC50 (MCF7): 2.51 µM | IC50 (DU-145): 6.91 µM | IC50 (A549 [1]): 2.95 µM | IC50 (HeLa): 6.76 µM

COc1ccc(-c2cc(C(=O)Nc3nc4ccc(Cl)cc4s3)nc3cc(-c4ccccc4)nn23)cc1
IC50 (ACHN): 7.24 µM | IC50 (MCF7): 4.89 µM | IC50 (DU-145): 5.88 µM | IC50 (A549 [1]): 3.09 µM | IC50 (HeLa): 5.88 µM

COc1ccc2nc(NC(=O)c3cc(-c4ccc(OC)c(OC)c4)n4nc(-c5ccccc5)cc4n3)sc2c1
IC50 (ACHN): 13.3 µM | IC50 (MCF7): 18.7 µM | IC50 (DU-145): 14 µM | IC50 (A549 [1]): 15.8 µM | IC50 (HeLa): 11 µM

Cc1cc2nc(NC(=O)c3cc(-c4ccc(F)cc4)n4nc(-c5ccccc5)cc4n3)sc2cc1C
IC50 (ACHN): 33 µM | IC50 (MCF7): 17 µM | IC50 (DU-145): 12.9 µM | IC50 (A549 [1]): 12.6 µM | IC50 (HeLa): 18.2 µM

COc1ccc2nc(NC(=O)c3cc(-c4cc(OC)c(OC)c(OC)c4)n4nc(-c5ccccc5)cc4n3)sc2c1
IC50 (ACHN): 5.24 µM | IC50 (MCF7): 2.95 µM | IC50 (DU-145): 3.98 µM | IC50 (A549 [1]): 2.81 µM | IC50 (HeLa): 8.7 µM

COc1ccc(-c2cc(C(=O)Nc3nc4ccc(OC)cc4s3)nc3cc(-c4ccccc4)nn23)cc1
IC50 (ACHN): 38.3 µM | IC50 (MCF7): 19.1 µM | IC50 (DU-145): 7.58 µM | IC50 (A549 [1]): 17.4 µM | IC50 (HeLa): 24.5 µM

O=C(Nc1nc2ccc(F)cc2s1)c1cc(-c2ccc(F)cc2)n2nc(-c3ccccc3)cc2n1
IC50 (ACHN): 35.5 µM | IC50 (MCF7): 22.9 µM | IC50 (DU-145): 22.9 µM | IC50 (A549 [1]): 14.8 µM | IC50 (HeLa): 29.5 µM

COc1cc(-c2cc(C(=O)Nc3nc4ccc(F)cc4s3)nc3cc(-c4ccccc4)nn23)cc(OC)c1OC
IC50 (ACHN): 32.4 µM | IC50 (MCF7): 27.5 µM | IC50 (DU-145): 25.7 µM | IC50 (A549 [1]): 22.4 µM | IC50 (HeLa): 25.1 µM

COc1ccc(-c2cc(C(=O)Nc3nc4ccccc4s3)nc3cc(-c4ccccc4)nn23)cc1
IC50 (ACHN): 1.69 µM | IC50 (MCF7): 2.23 µM | IC50 (DU-145): 2.95 µM | IC50 (A549 [1]): 1.54 µM | IC50 (HeLa): 4.67 µM

COc1ccc(-c2cc(C(=O)Nc3nc4ccc(Cl)cc4s3)nc3cc(-c4ccccc4)nn23)cc1OC
IC50 (ACHN): 7.76 µM | IC50 (MCF7): 6.91 µM | IC50 (DU-145): 9.33 µM | IC50 (A549 [1]): 6.16 µM | IC50 (HeLa): 9.12 µM

COc1ccc(-c2cc(C(=O)Nc3nc4cc(C)c(C)cc4s3)nc3cc(-c4ccccc4)nn23)cc1
IC50 (ACHN): 22.4 µM | IC50 (MCF7): 19.7 µM | IC50 (DU-145): 12.3 µM | IC50 (A549 [1]): 13.2 µM | IC50 (HeLa): 14.1 µM
